In ChEMBL document CHEMBL1124474, “7-[3-(4-acetyl-3-methoxy-2-propylphenoxy)propoxy]-3,4-dihydro-8- propyl-2H-1-benzopyran-2-carboxylic acid: an orally active selective leukotriene B4 receptor antagonist” (J Med Chem, 1989):
Activity calls are given as the source filed them. The rule behind the calls is not given here.

Experiments:
[1] = molecular target: T1, Cysteinyl leukotriene receptor 1 (Cavia porcellus) (UniProt Q2NNR5); assay: Inhibition of binding to the leukotriene D4 receptor at 1*10e-5 M concentration
T1 sequence (whole entry): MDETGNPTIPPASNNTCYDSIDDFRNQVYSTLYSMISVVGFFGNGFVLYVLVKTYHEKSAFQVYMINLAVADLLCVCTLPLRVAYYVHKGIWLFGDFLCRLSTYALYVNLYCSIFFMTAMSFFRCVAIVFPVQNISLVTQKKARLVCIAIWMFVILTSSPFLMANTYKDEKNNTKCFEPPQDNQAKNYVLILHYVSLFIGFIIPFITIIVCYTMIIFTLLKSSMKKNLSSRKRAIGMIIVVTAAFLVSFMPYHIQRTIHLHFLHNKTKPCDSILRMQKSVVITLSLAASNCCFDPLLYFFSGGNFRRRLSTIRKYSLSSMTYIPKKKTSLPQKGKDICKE
Summary of the method: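 Competition binding at LTD4 receptor: protein adjusted to about 0.1 nM receptor with 1 nM [3H]LTD4, 30 min at 24 °C; bound and free ligand separated by filtration. Compound tested at 1×10^-5 M.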

Cavia porcellus = assay: Topical effective dose when coapplied with phorbol ester (PMA) was assessed by ear weight as a reflection of edema; format: functional
Homo sapiens [2] = assay: Blood plasma levels of compound after 40 mg/kg oral dose of compound at 12 hr; format: functional, organism-based; set-up: dose 40 mg/kg
Summary of the method: (§1)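 Single 40 mg/kg oral dose; blood plasma drug level sampled at 1 h and 12 h after dosing.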

Homo sapiens [3] = assay: Blood plasma levels of compound after 40 mg/kg oral dose of compound at 1 hr; format: functional, organism-based; set-up: dose 40 mg/kg; summary of the method: as §1
Homo sapiens [4] = species on record: Homo sapiens; assay: Inhibition of human neutrophil leukotriene B4 induced neutrophil chemotaxis; format: functional
Summary of the method: (§2)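 Human neutrophils isolated from citrated peripheral blood by 5% dextran sedimentation, Histopaque centrifugation and hypotonic erythrocyte lysis. 3×10^6 cells/mL in HEPES-buffered HBSS in upper well of modified Boyden chamber; lower well, across polycarbonate membrane, held HBSS or 3×10^-8 M LTB4 ± compound. 90 min, 37 °C; lower-well cells lysed, nuclei counted (Coulter); % inhibition after subtracting mean HBSS random migration.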

Homo sapiens [5] = species on record: Homo sapiens; assay: Inhibition of human neutrophil leukotriene B4 induced neutrophil degranulation; format: functional
Summary of the method: (§3)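 Human neutrophils (3×10^6 in 1 mL HBSS) preincubated with cytochalasin B (5 µg) 5 min at 37 °C, then compound 7 min, then stimulated 2-20 min with LTB4 5×10^-8 M. Degranulation read as myeloperoxidase released into medium; pellets sonicated in phosphate buffer with 0.4% Triton X-100, supernatants brought to 0.4% Triton, both assayed.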

Bos taurus = species on record: Bos taurus; assay: Inhibition of bovine heart phosphodiesterase at 50 uM (no inhibition)
Homo sapiens [6] = species on record: Homo sapiens; assay: Inhibition of human neutrophil leukotriene B4 induced neutrophil degranulation at 10e-5 M compound concentration; NA = not active; format: functional; summary of the method: as §3
Homo sapiens [7] = species on record: Homo sapiens; assay: Inhibition of human neutrophil leukotriene B4 induced neutrophil chemotaxis at 10e-5 M compound concentration; NA = not active; format: functional; summary of the method: as §2

Compound: CCCc1c(OCCCOc2ccc(C(C)=O)c(OC)c2CCC)ccc2c1OC(C(=O)O)CC2 (centres undefined) [SC-41390]
- inhibition [1]: 4%
- ED50 (Cavia porcellus): 4.1 uM ear-1
- Plasma level (Homo sapiens [2]): 12 µg/mL
- Plasma level (Homo sapiens [3]): 7 µg/mL
- IC50 (Homo sapiens [4]): 2 µM
- IC50 (Homo sapiens [5]): 1 µM
- inhibition (Bos taurus): inactive

Compound: CCCc1c(OCCCOc2ccc3c(c2CCC)OC(C(=O)O)CC3)ccc(C(C)=O)c1O (centres undefined)
- Activity (Homo sapiens [6]): inactive
- Activity (Homo sapiens [7]): inactive
